The values that follow come from ChEMBL document CHEMBL1127665, “Synthesis and antibacterial activity of new quinolones containing a 7-[3-(1-amino-1-methylethyl)-1-pyrrolidinyl] moiety. Gram-positive agents with excellent oral activity and low side-effect potential” (J Med Chem, 1994).

Broadly, the IC50 is the concentration needed to halve the response being measured.

Data set [1] has as its system Enterobacter cloacae. Put plainly: Minimum inhibitory concentration against Enterobacter cloacae MA 2646. It counts as functional.
The test system of data set [2] is Escherichia coli. Nature of the data set: Minimum inhibitory concentration against Escherichia coli Vogel. In kind it is functional. In outline: (§1)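 Tested by microtitration against a panel of 10 Gram-positive and Gram-negative organisms. MIC is reported in μg/mL.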
The subject of data set [3] is Klebsiella pneumoniae. Put plainly: Minimum inhibitory concentration against Klebsiella pneumoniae MGH-2. In kind it is functional. In outline: as §1
A short description of data set [4]: The no effect dose (NED) for phototoxicity in mouse. In kind it is organism-based. The following applies: in vivo, read-out: NED. In outline:
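Female CD-1 mice were depilated and dosed orally, with five animals per dose plus controls. After each dose the mice were exposed to UVA for 3 h. This was repeated daily for 4 days. Any redness or erythema relative to control was scored positive. The value is the highest dose producing no effect, in mg/kg.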

In data set [5] the test system is Mus musculus. Put plainly: In vivo antibacterial activity against Escherichia coli after following oral administration. It counts as functional. Conditions: read-out: PD50. The gist of the method: (§2)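 Acute lethal systemic infection in female Charles River CD-1 mice. Compound given orally or subcutaneously. Potency expressed as median protective dose (PD50, mg/kg), the dose preventing death in 50% of animals.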

The subject of data set [6] is Mus musculus. Nature of the data set: In vivo antibacterial activity against Escherichia coli after following subcutaneous administration. It counts as functional. Conditions: sc, read-out: PD50. The gist of the method: as §2
In data set [7] the test system is Mus musculus. Nature of the data set: In vivo antibacterial activity against Streptococcus pyogenes after following oral administration. It counts as functional. Conditions: read-out: PD50. In outline:
as §2

Data set [8] concerns Mus musculus. Nature of the data set: In vivo antibacterial activity against Streptococcus pyogenes after following subcutaneous administration. Conditions: sc, read-out: PD50. It counts as functional. In outline:
as §2

The test system of data set [9] is Pseudomonas aeruginosa. Put plainly: Minimum inhibitory concentration against U1-18 cell line from Pseudomonas aeruginosa. In kind it is functional. The gist of the method:
as §1

Data set [10] has as its system Providencia rettgeri. Nature of the data set: Minimum inhibitory concentration against M1771 strain of Providencia rettgeri. In kind it is functional. In outline: as §1
Data set [11] has as its system Staphylococcus aureus. Put plainly: Minimum inhibitory concentration against Staphylococcus aureus H 228. In kind it is functional. In outline: as §1
For data set [12], the system named is Staphylococcus aureus. Nature of the data set: Minimum inhibitory concentration against Staphylococcus aureus UC-76. It counts as functional. The gist of the method: as §1
For data set [13], the system named is Streptococcus pyogenes. Nature of the data set: Minimum inhibitory concentration against Streptococcus pyogenes C203. It counts as functional. In outline:
as §1

Data set [14] deals with V79. Put plainly: Clonogenic cytotoxicity against Hamster V-79 cells. In kind it is cell-based. The following applies: Cricetulus griseus.
For data set [15], the system named is Enterococcus faecalis. Nature of the data set: Minimum inhibitory concentration against Streptococcus faecalis MGH-2. It counts as functional. In outline: as §1
Data set [16] relates to Streptococcus pneumoniae. Put plainly: Minimum inhibitory concentration tested against Streptococcus pneumoniae SV-1. In kind it is functional. In outline:
as §1

In brackets after ≈: the same amount, converted by molar mass.

In the case of `C[C@@H](N)C1CCN(c2nc3c(cc2F)c(=O)c(C(=O)O)cn3C2CC2)C1` (stereo partly drawn), the MIC in data set [1] was 0.05 µg/mL (≈ 0.139 µM); in data set [2], 0.025 µg/mL (≈ 0.0694 µM); in data set [3] it was 0.05 µg/mL (≈ 0.139 µM); in data set [9], 0.4 µg/mL (≈ 1.11 µM); in [10], 0.1 µg/mL (≈ 0.277 µM); in data set [11] it was 0.025 µg/mL (≈ 0.0694 µM). Besides, the MIC in [12] worked out at 0.003 µg/mL (≈ 0.00832 µM); in data set [13], 0.013 µg/mL (≈ 0.0361 µM); in data set [15] it was 0.013 µg/mL (≈ 0.0361 µM); in data set [16] it was 0.003 µg/mL (≈ 0.00832 µM). The NOAEL in data set [4] turned out to be 30 mg/kg. Besides, the ED50 in data set [5] was found to be 2 mg/kg; in data set [6], 0.4 mg/kg; in data set [7], 3 mg/kg; in [8], 1 mg/kg. In data set [14], this compound had an IC50 of 33 µg/mL (≈ 91.6 µM).
Consider `NC1CCN(c2c(F)cc3c(=O)c(C(=O)O)cn(C4CC4)c3c2F)C1` (stereo not drawn), for which the MIC in [1] amounted to 0.025 µg/mL (≈ 0.0716 µM); in data set [2], 0.013 µg/mL (≈ 0.0372 µM); in data set [3], 0.025 µg/mL (≈ 0.0716 µM); in [9], 0.1 µg/mL (≈ 0.286 µM); in data set [10], 0.05 µg/mL (≈ 0.143 µM); in data set [11] it was 0.05 µg/mL (≈ 0.143 µM). For the same compound, the MIC in data set [12] is 0.025 µg/mL (≈ 0.0716 µM); in [13], 0.05 µg/mL (≈ 0.143 µM); in data set [15], 0.05 µg/mL (≈ 0.143 µM); in [16], 0.05 µg/mL (≈ 0.143 µM). Also, the NOAEL in data set [4] was determined as 3 mg/kg. Also, the ED50 in data set [5] was 1 mg/kg; in data set [6], 0.2 mg/kg; in data set [7], 8 mg/kg; in data set [8], 2 mg/kg.
For the compound `C[C@H](N)C1CCN(c2nc3c(cc2F)c(=O)c(C(=O)O)cn3C2CC2)C1` (stereo partly drawn), the MIC came to 0.05 µg/mL (≈ 0.139 µM) in [1]; 0.05 µg/mL (≈ 0.139 µM) in data set [2]; 0.1 µg/mL (≈ 0.277 µM) in data set [3]; 0.8 µg/mL (≈ 2.22 µM) in data set [9]; 0.4 µg/mL (≈ 1.11 µM) in data set [10]; 0.05 µg/mL (≈ 0.139 µM) in data set [11]. Besides, the MIC in data set [12] is 0.006 µg/mL (≈ 0.0166 µM); in [13] it was 0.013 µg/mL (≈ 0.0361 µM); in data set [15] it was 0.05 µg/mL (≈ 0.139 µM); in data set [16], 0.006 µg/mL (≈ 0.0166 µM). Also, in data set [4], the NOAEL was 67 mg/kg. Besides, the ED50 was 6 mg/kg in [5], 1 mg/kg in [6], 14 mg/kg in data set [7] and 2 mg/kg in data set [8]. In data set [14], this compound registered an IC50 of 100 µg/mL (≈ 277 µM).
In the case of `CC(C)(N)[C@@H]1CCN(c2nc3c(cc2F)c(=O)c(C(=O)O)cn3C2CC2)C1.Cl`, the MIC in data set [1] stood at 0.1 µg/mL; in data set [2], 0.05 µg/mL; in [3], 0.2 µg/mL; in [9], 1.6 µg/mL; in data set [10], 0.4 µg/mL; in data set [11] it was 0.1 µg/mL. For the same compound, the MIC in [12] is 0.003 µg/mL; in data set [13] it was 0.013 µg/mL; in data set [15] it was 0.05 µg/mL; in data set [16] it was 0.006 µg/mL. Further, the NOAEL in data set [4] amounted to 73 mg/kg. Also, the ED50 was found to be 5 mg/kg in data set [5], 1 mg/kg in data set [6], 4 mg/kg in data set [7] and 1 mg/kg in data set [8]. In data set [14], this compound yielded an IC50 of 130 µg/mL.
